# Experimental data as given in ChEMBL document CHEMBL1143361, “Tetracyclic indole inhibitors of hepatitis C virus NS5B-polymerase” (Bioorg Med Chem Lett, 2009).
# Activity calls are given as the source filed them. The calls are words filed in the database; no cut-off is given here.
# Tests used:
# [1] = Inhibition of HCV NS5B Cdelta21 in presence of heterogenic template RNA; design: species or system Hepacivirus hominis
# Procedure, shortened: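 Purified NS5B enzyme (C-terminal 21-residue deletion) assayed with heterogenic template RNA. IC50 is the mean of at least two experiments.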
# Hepatitis C virus = test: Antiviral activity against Hepatitis C virus infected in human HUH7 cells by replicon assay; type: functional, organism-based, Hepacivirus hominis; settings: Huh-7
# Procedure, shortened: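 Subgenomic HCV RNA replicon in HUH-7 cells, adapted from the Bartenschlager procedure, run in 10% fetal calf serum unless otherwise stated. EC50 is the mean of at least two experiments.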
# Hepatocyte = test: Metabolic stability in human hepatocytes after 4 hrs by HPLC; type: ADME, cell-based
# Procedure, shortened: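 [3H]-labelled compound incubated 4 h with human hepatocytes. Analysis by HPLC with radiochromatographic detection.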
# [2] = Fraction unbound in dog plasma; type: ADME, cell-free, Canis lupus familiaris
# [3] = Oral bioavailability in dog; type: ADME, organism-based, Canis lupus familiaris; settings: in vivo
# Procedure, shortened: (§1)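 Given as HCl or trifluoroacetate salts, intravenously (vehicle 20% DMSO/60% PEG400/20% H2O) and orally (vehicle PEG400); n = 3. AUC reported with the dose in mpk; oral bioavailability and plasma clearance are derived from these dosings.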
# [4] = Plasma clearance in rhesus monkey; type: ADME, organism-based, Macaca mulatta; procedure, shortened: as §1
# [5] = Intrinsic clearance in dog liver microsomes in presence of NADPH; type: ADME, Canis lupus familiaris, Microsome
# Procedure, shortened: (§2)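 Incubated with liver microsomes (rat, dog, rhesus or human) in the presence of NADPH. Intrinsic clearance is expressed in ml/min/kg.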
# [6] = Plasma clearance in rat; type: ADME, organism-based; procedure, shortened: as §1
# [7] = Plasma clearance in dog; type: ADME, organism-based, Canis lupus familiaris; procedure, shortened: as §1
# [8] = Metabolic stability in po dosed rat assessed as biliary excretion; type: ADME, organism-based; settings: bile, read-out: Stability
# [9] = Oral bioavailability in rhesus monkey; type: ADME, organism-based, Macaca mulatta; settings: in vivo; procedure, shortened: as §1
# [10] = Oral bioavailability in rat; type: ADME, organism-based; settings: in vivo; procedure, shortened: as §1
# Canis familiaris = test: Cardiotoxicity in anesthetized dogs assessed as prolongation of QT interval up to 10 mg/kg; type: toxicity, organism-based, Canis lupus familiaris; design: dose 10 mg/kg; settings: dog, in vivo
# [11] = Intrinsic clearance in rat liver microsomes in presence of NADPH; type: ADME, Microsome; procedure, shortened: as §2
# [12] = Ratio of drug level from liver to plasma in po dosed rat after 6 hrs; type: ADME, organism-based
# Procedure, shortened: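 Rats dosed orally; compound concentrations in liver and plasma measured 6 h after administration and expressed as a liver/plasma ratio.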
# [13] = Intrinsic clearance in human liver microsomes in presence of NADPH; type: ADME, Microsome; procedure, shortened: as §2
# [14] = Intrinsic clearance in rhesus monkey liver microsomes in presence of NADPH; type: ADME, Macaca mulatta, Microsome; procedure, shortened: as §2
# [15] = Fraction unbound in human plasma; type: ADME, cell-free
# [16] = biological target: T1, Nuclear receptor subfamily 1 group I member 2 (Homo sapiens, UniProt O75469); test: Activity at human PXR at 10 uM by reporter gene assay
# T1 sequence (O75469 whole entry): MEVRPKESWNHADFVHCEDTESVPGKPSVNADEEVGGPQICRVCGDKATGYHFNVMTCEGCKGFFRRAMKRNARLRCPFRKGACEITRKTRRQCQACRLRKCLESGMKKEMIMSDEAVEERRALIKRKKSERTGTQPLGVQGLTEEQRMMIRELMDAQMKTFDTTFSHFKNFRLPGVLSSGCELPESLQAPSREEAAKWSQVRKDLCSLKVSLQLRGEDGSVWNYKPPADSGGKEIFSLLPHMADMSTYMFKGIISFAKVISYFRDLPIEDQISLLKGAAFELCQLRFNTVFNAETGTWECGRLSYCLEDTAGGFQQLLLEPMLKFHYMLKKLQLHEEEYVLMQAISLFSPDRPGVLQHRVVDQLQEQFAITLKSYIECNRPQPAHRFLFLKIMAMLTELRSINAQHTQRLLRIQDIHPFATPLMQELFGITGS
# [17] = AUC in rhesus monkey; type: ADME, organism-based, Macaca mulatta; settings: plasma; procedure, shortened: as §1
# [18] = Metabolic stability in po dosed dog assessed as urinary excretion; type: ADME, organism-based, Canis lupus familiaris; settings: urine, read-out: Stability
# [19] = AUC in rat; type: ADME, organism-based; settings: plasma; procedure, shortened: as §1
# [20] = Fraction unbound in rat plasma; type: ADME, cell-free
# [21] = Metabolic stability in po dosed rat assessed as urinary excretion; type: ADME, organism-based; settings: urine, read-out: Stability
# Cytochrome P450 3A4 = Cytochrome P450 3A4 (Homo sapiens, UniProt P08684); test: Inhibition of CYP3A4 in human liver microsomes; type: ADME, Microsome
# Sequence of Cytochrome P450 3A4 (P08684 whole entry): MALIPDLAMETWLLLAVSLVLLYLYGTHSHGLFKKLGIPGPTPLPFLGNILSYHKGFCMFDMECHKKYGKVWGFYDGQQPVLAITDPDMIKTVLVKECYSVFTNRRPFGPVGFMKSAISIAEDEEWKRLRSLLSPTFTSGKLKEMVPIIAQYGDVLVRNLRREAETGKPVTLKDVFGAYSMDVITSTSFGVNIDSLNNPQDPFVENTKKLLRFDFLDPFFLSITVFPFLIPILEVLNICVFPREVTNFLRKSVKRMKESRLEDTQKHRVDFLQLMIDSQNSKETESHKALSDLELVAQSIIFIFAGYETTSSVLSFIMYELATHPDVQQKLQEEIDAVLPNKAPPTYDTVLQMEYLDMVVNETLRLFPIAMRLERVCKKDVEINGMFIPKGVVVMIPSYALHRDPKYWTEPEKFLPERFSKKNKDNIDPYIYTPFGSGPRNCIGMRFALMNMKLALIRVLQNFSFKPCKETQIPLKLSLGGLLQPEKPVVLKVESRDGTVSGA
# [22] = AUC in dog; type: ADME, organism-based, Canis lupus familiaris; settings: plasma; procedure, shortened: as §1
# Homo sapiens = organism: Homo sapiens; test: Inhibition of human DNA polymerase
# [23] = Protein binding in human plasma; type: ADME, cell-free; settings: read-out: PPB (converted)
compound,measurement,setting,value
COc1ccc2c(c1)N(CCN(C)C)CCCn1c-2c(C2CCCCC2)c2ccc(C(=O)O)cc21,IC50,[1],77 nM
same,EC50,Hepatitis C virus,540 nM
CN1CCn2c(c(C3CCCCC3)c3ccc(C(=O)O)cc32)-c2ccccc2C1,IC50,[1],170 nM
same,EC50,Hepatitis C virus,890 nM
CN(C)CCN1C(=O)Cn2c(c(C3CCCCC3)c3ccc(C(=O)O)cc32)-c2ccccc21,IC50,[1],130 nM
same,EC50,Hepatitis C virus,410 nM
CN(C)CC1CN(C)c2ccccc2-c2c(C3CCCCC3)c3ccc(C(=O)O)cc3n21 (racemic),IC50,[1],1920 nM
same,EC50,Hepatitis C virus,13500 nM
CN(C)CCN1CCn2c(c(C3CCCCC3)c3ccc(C(=O)O)cc32)-c2ccccc2C1,Stability,Hepatocyte,Stable
same,fraction unbound,[2],0.03
same,bioavailability,[3],74%
same,clearance,[4],22 mL/min/kg
same,CLint scaled,[5],26 mL/min/kg
same,clearance,[6],61 mL/min/kg
same,IC50,[1],27 nM
same,clearance,[7],2.5 mL/min/kg
same,dose excreted,[8],4%
same,bioavailability,[9],57%
same,bioavailability,[10],31%
same,Activity,Canis familiaris,Non-toxic
same,CLint scaled,[11],100 mL/min/kg
same,Kp at 6 h,[12],16
same,CLint scaled,[13],5 mL/min/kg
same,CLint scaled,[14],51 mL/min/kg
same,fraction unbound,[15],0.03
same,Activity,[16],Not Active
same,AUC,[17],2 µM·h
same,dose excreted,[18],< 1%
same,AUC,[19],4.2 µM·h
same,fraction unbound,[20],0.07
same,dose excreted,[21],1%
same,Activity,Cytochrome P450 3A4,Not Active
same,AUC,[22],23 µM·h
same,Activity,Homo sapiens,inactive
CN(C)CCN1Cc2ccccc2-c2c(C3CCCCC3)c3ccc(C(=O)O)cc3n2CC1=O,IC50,[1],110 nM
same,EC50,Hepatitis C virus,260 nM
CN(C)CCN1Cc2ccccc2-c2c(C3CCCCC3)c3ccc(C(=O)O)cc3n2CCC1=O,IC50,[1],860 nM
same,EC50,Hepatitis C virus,1440 nM
CN(C)C(=O)Cn1c(-c2ccccc2)c(C2CCCCC2)c2ccc(C(=O)O)cc21,IC50,[1],430 nM
same,fraction unbound,[23],0.029
CN(C)CC1Cn2c(c(C3CCCCC3)c3ccc(C(=O)O)cc32)-c2ccccc2CN1C (racemic),IC50,[1],35 nM
same,EC50,Hepatitis C virus,140 nM
CN(C)CC1Cn2c(c(C3CCCCC3)c3ccc(C(=O)O)cc32)-c2ccccc2N1C (racemic),IC50,[1],43 nM
same,EC50,Hepatitis C virus,160 nM
CN1Cc2ccccc2-c2c(C3CCCCC3)c3ccc(C(=O)O)cc3n2CC1=O,IC50,[1],80 nM
same,fraction unbound,[23],0.003
same,EC50,Hepatitis C virus,18900 nM
COc1ccc2c(c1)CN(C)CCn1c-2c(C2CCCCC2)c2ccc(C(=O)O)cc21,bioavailability,[3],67%
same,CLint scaled,[5],6 mL/min/kg
same,clearance,[6],32 mL/min/kg
same,IC50,[1],55 nM
same,clearance,[7],2.9 mL/min/kg
same,bioavailability,[10],83%
same,CLint scaled,[11],43 mL/min/kg
same,CLint scaled,[13],7 mL/min/kg
same,CLint scaled,[14],16 mL/min/kg
same,AUC,[19],2.9 µM·h
same,EC50,Hepatitis C virus,290 nM
same,AUC,[22],18.7 µM·h
COc1ccc2c(c1)CN(CCN(C)C)CCn1c-2c(C2CCCCC2)c2ccc(C(=O)O)cc21,IC50,[1],35 nM
same,EC50,Hepatitis C virus,100 nM
CN(C)CCN1CCn2c(c(C3CCCCC3)c3ccc(C(=O)O)cc32)-c2ccccc21,IC50,[1],28 nM
CN(C)CC(=O)N1CCn2c(c(C3CCCCC3)c3ccc(C(=O)O)cc32)-c2ccc(F)cc2C1,fraction unbound,[2],0.02
same,bioavailability,[3],83%
same,CLint scaled,[5],8 mL/min/kg
same,clearance,[6],12 mL/min/kg
same,IC50,[1],60 nM
same,clearance,[7],3 mL/min/kg
same,bioavailability,[10],48%
same,CLint scaled,[11],16 mL/min/kg
same,Kp at 6 h,[12],8
same,CLint scaled,[13],13 mL/min/kg
same,CLint scaled,[14],42 mL/min/kg
same,fraction unbound,[15],0.02
same,AUC,[19],4 µM·h
same,fraction unbound,[20],0.02
same,EC50,Hepatitis C virus,170 nM
same,AUC,[22],17.6 µM·h
CN(C)CC(=O)N1CCn2c(c(C3CCCCC3)c3ccc(C(=O)O)cc32)-c2ccccc2C1,IC50,[1],130 nM
same,EC50,Hepatitis C virus,220 nM
CCN(CC)C1CCN(C(=O)Cn2c(-c3ccc(Cl)cc3)c(C3CCCCC3)c3ccc(C(=O)O)cc32)CC1,IC50,[1],48 nM
same,bioavailability,[10],10%
same,AUC,[19],0.2 µM·h
same,EC50,Hepatitis C virus,180 nM
